Most compounds without a hit are left out; they make up all but 3% or so of the library.
TRPC4 agonist: activators of mouse TRPC4 channel, primary screen, Fluo4 calcium, HEK293 TRPC4beta/mu-opioid cells | 310,000 compounds, 0.49% hits | AID 2237, 2010 | Fluo4 calcium fluorescence; active compounds read high | Short transient receptor potential channel 4 (Mus musculus), Q9QUQ5 | B-score at 10 µM;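 active means B-score above 5 SD of library B-scores, and initial fluorescence ratio not above library mean plus 5 SD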;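 further: positive B-score marks a calcium rise read as TRPC4 activation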
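Assay system: HEK293 stable line with TRPC4beta plus mu-opioid receptor. Times: dye 45 min RT, read 110 s. Measured by: kinetic Fluo4 calcium fluorescence. Measure: B score of integrated ratio. Controls: assay buffer as low control, maximal DAMGO as high control.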
TRPC6 inhibitor: mouse TRPC6 channel inhibitors, primary screen, cell-based, HEK293, membrane potential dye. Short transient receptor potential channel 6 (Mus musculus), Q61143. B-score at 10 µM. 310,000 compounds, 1.1% hits. ACh-evoked depolarization; active compounds read low;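 active means B-score under library mean minus 3 SD, initial fluorescence not abnormally high, positive integrated signal ratio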;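 further: B-score derived from integrated fluorescence ratio over the kinetic read; more negative B-score means stronger inhibition of depolarization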
TRPC6 activator: mouse TRPC6 channel activators, primary screen, cell-based, HEK293, membrane potential dye. Short transient receptor potential channel 6 (Mus musculus), Q61143. AID 2550, 2010. 310,000 compounds, 0.13% hits. HEK293-TRPC6 membrane potential dye fluorescence; active compounds read high. B-score at 10 µM;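 active means B-score of the integrated fluorescence ratio above library mean plus 3 SD, and starting fluorescence ratio within library mean plus 5 SD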;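 further: higher score means more depolarization so channel activation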
Kir21 block: inhibitors of mouse Kir2.1 inward-rectifier potassium channel; 310,000 compounds, 0.85% hits; HEK293-Kir2.1, FluxOR thallium flux fluorescence; active compounds read low; Inward rectifier potassium channel 2 (Mus musculus), P35561; B-score at 10 µM;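 active means fluorescence ratio B-score at or below minus 3 SD of library scores, with starting-brightness B-score within 2 SD, cut at about -4.2 in these data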;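 further: channel flux triggered by added potassium and thallium sulfate stimulus; B-score of peak minus minimum fluorescence over baseline after thallium stimulus; more negative B-score means stronger Kir2.1 block with less thallium influx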
Target sequence (P35561 whole entry, looked up): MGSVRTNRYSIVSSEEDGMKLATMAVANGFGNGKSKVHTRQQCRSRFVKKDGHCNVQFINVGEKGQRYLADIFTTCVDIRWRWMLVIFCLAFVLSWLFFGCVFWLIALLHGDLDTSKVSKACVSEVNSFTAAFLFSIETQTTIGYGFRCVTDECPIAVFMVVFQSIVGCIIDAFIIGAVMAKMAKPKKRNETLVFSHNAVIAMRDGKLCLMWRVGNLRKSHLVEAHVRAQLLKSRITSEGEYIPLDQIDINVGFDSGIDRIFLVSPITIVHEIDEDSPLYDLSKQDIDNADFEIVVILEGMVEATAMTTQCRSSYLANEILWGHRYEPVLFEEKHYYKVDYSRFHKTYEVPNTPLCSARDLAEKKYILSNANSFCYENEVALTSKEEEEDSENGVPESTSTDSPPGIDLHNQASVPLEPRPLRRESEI
TRPC4 potent: positive allosteric modulators of TRPC4, primary screen, cell-based, mouse TRPC4beta, HEK293 mu-opioid, Fluo-4 calcium. Short transient receptor potential channel 4 (Mus musculus), Q9QUQ5. DAMGO EC20, Fluo-4 Ca2+ flux; active compounds read high. B-score at 10 µM. 310,000 compounds, 0.42% hits. AID 2227, 2009;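 active means B-score of calcium response area above 5 SD of library B-scores, with initial fluorescence ratio within 5 SD of library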
TRPC4 block: inhibitors of mouse TRPC4 channel, primary screen, Fluo4 calcium, HEK293 TRPC4beta/mu-opioid cells. DAMGO-evoked Fluo4 calcium flux; active compounds read low. B-score at 10 µM. 300,000 compounds, 0.39% hits. AID 2247, 2010;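 active means B-score over 3 SD under the library average, no early fluorescence shift, positive overall ratio signal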
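System: stable TRPC4beta/mu-opioid receptor HEK293 cells; Dosing: single-point compound dosing; Measured by: Fluo4 Ca2+ flux fluorescence; Read-out basis: per-well B score of integrated baseline-normalized Fluo4 ratio.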
A number is an active result.

Screening CCOc1ccc(-n2ccnc2SCC(=O)N2CCCc3ccccc32)cc1 returned TRPC4 agonist inactive, TRPC6 inhibitor inactive, TRPC6 activator inactive, Kir21 block -6.7, TRPC4 potent inactive and TRPC4 block inactive.
`C/C=C(/C)C(=O)O[C@@H]1c2cc(OC)c(OC)c(OC)c2-c2c(cc3c(c2OC)OCO3)C[C@H](C)[C@]1(C)O` gave TRPC4 agonist inactive, TRPC6 inhibitor inactive, TRPC6 activator inactive, Kir21 block inactive and TRPC4 potent 16.
For Cc1ccc(CN(CC(=O)NCCc2ccccc2)C(=O)c2csnn2)cc1 the results were TRPC4 agonist inactive, TRPC6 inhibitor inactive, TRPC6 activator inactive, Kir21 block inactive, TRPC4 potent inactive and TRPC4 block inactive.
For CCCn1ncc(CN2CCC(n3nccc3NC(=O)CCc3ccccc3)CC2)c1C the results were TRPC4 agonist 100, TRPC6 inhibitor inactive, TRPC6 activator inactive, Kir21 block inactive, TRPC4 potent inactive and TRPC4 block inactive.
For CCN1c2ccccc2-c2nc3ccccc3n2C1c1ccco1 (stereo unspecified) the results were TRPC4 agonist inactive, TRPC6 inhibitor inactive, TRPC6 activator inactive, Kir21 block -6.37, TRPC4 potent inactive and TRPC4 block inactive.
Screening Cc1nc(N2CCN(C(=O)c3cccs3)CC2)c2c3c(sc2n1)CCCC3 returned TRPC4 agonist inactive, TRPC6 inhibitor inactive, TRPC6 activator inactive, Kir21 block inactive, TRPC4 potent inactive and TRPC4 block inactive.
Screening COc1ccc(/C=N/Nc2nc3ccccc3s2)cc1O returned TRPC4 agonist inactive, TRPC6 inhibitor inactive, TRPC6 activator inactive, Kir21 block inactive, TRPC4 potent 16 and TRPC4 block inactive.
Screening C=CCc1ccc(OCCOCCOc2cccc3cccnc23)c(OC)c1 returned TRPC4 agonist inactive, TRPC6 inhibitor inactive, TRPC6 activator inactive, Kir21 block -4.9, TRPC4 potent inactive and TRPC4 block inactive.
`COc1ccc2c(c1)C=C(CN1CCN(C3CCCC3)C(CCO)C1)CO2` (stereo unspecified) gave TRPC4 agonist inactive, TRPC6 inhibitor inactive, TRPC6 activator inactive, Kir21 block inactive, TRPC4 potent inactive and TRPC4 block inactive.
For Cc1nc(N2CCC(C)CC2)c2c(C)c(C(=O)Nc3ccc(C(F)(F)F)cc3)sc2n1 the results were TRPC4 agonist inactive, TRPC6 inhibitor inactive, TRPC6 activator inactive, Kir21 block inactive, TRPC4 potent inactive and TRPC4 block inactive.
Screening COc1ccc(Cl)cc1NC(=O)CSc1nc2ccsc2c(=O)n1CC1CCC(C(=O)O)CC1 (stereo unspecified) returned TRPC4 agonist inactive, TRPC6 inhibitor inactive, TRPC6 activator inactive, Kir21 block inactive, TRPC4 potent inactive and TRPC4 block inactive.
`CCCCCn1c(=O)[nH]c2cc(C(=O)NCCCN(C)Cc3ccccc3)ccc2c1=O` gave TRPC4 agonist inactive, TRPC6 inhibitor inactive, TRPC6 activator inactive, Kir21 block inactive, TRPC4 potent 12 and TRPC4 block inactive.
O=C(Cn1c(N2CCN(c3ccccc3)CC2)nc2ccccc21)c1ccccc1 was read as TRPC4 agonist inactive, TRPC6 inhibitor inactive, TRPC6 activator inactive, Kir21 block inactive, TRPC4 potent inactive and TRPC4 block inactive.
`c1ccc(-c2csc3nnc(SCc4ccc5c(c4)OCO5)n23)cc1` gave TRPC4 agonist inactive, TRPC6 inhibitor inactive, TRPC6 activator inactive, Kir21 block -4.27, TRPC4 potent inactive and TRPC4 block inactive.
Screening CCCNC(=O)CC1C(=O)N(Cc2ccccc2)C(C)c2nc3ccccc3n21 (stereo unspecified) returned TRPC4 agonist inactive, TRPC6 inhibitor inactive, TRPC6 activator inactive, Kir21 block inactive, TRPC4 potent inactive and TRPC4 block inactive.
Screening COc1cc(NC(=S)NC(=O)c2ccccc2F)ccc1NC(=O)c1ccco1 returned TRPC4 agonist inactive, TRPC6 inhibitor inactive, TRPC6 activator inactive, Kir21 block inactive, TRPC4 potent inactive and TRPC4 block inactive.
For CCOC(=O)c1cnc2c(C)cc(Cl)cc2c1NCCCN1CCOCC1 the results were TRPC4 agonist inactive, TRPC6 inhibitor inactive, TRPC6 activator inactive, Kir21 block inactive, TRPC4 potent inactive and TRPC4 block inactive.

Compound activity (PubChem BioAssay)
